# Measured values from different studies.
# Protocols differ between the studies behind these lines.
# Target: Eukaryotic elongation factor 2 kinase (EEF2K, Homo sapiens, UniProt O00418)
SMILES,test,system,setting,quantity,result
CCN(CC)CCNC(=O)c1c(C)[nH]c(/C=C2\C(=O)Nc3ccc(F)cc32)c1C,"enzyme activity, inhibitor",,0.3 µM,inhibition,-15%
CCCS(=O)(=O)Nc1ccc(F)c(C(=O)c2c[nH]c3ncc(-c4ccc(Cl)cc4)cc23)c1F,"enzyme activity, inhibitor",,1 µM,inhibition,< 10%
CN(c1ncccc1CNc1nc(Nc2ccc3c(c2)CC(=O)N3)ncc1C(F)(F)F)S(C)(=O)=O,"enzyme activity, inhibitor",,1 µM,inhibition,0%
Cn1c2c(c3ccc(Cl)c(Cl)c31)C(C#N)C1(CCCC1)NC2=O (stereo not drawn),"thermal stability, DSF",,10 µM,ΔTm,0 °C
Nc1nc(NC2CCCCC2)sc1C(=O)c1ccccc1,"enzyme activity, inhibitor",,10 µM,remaining activity,89%
CC/C(=N\NC(=O)NCc1cccc(O)c1)c1ccc(O)c(C)c1O,"enzyme activity, inhibitor",,0.1 µM,inhibition,1.1%
N#CC1c2c([nH]c3c(Cl)c(Cl)ccc23)C(=O)NC12CCCCC2 (racemic),"thermal stability, DSF",,10 µM,ΔTm,-0.1 °C
Cc1ccc(Nc2nccc(N(C)c3ccc4c(C)n(C)nc4c3)n2)cc1S(N)(=O)=O,"enzyme activity, inhibitor",,0.3 µM,inhibition,-7%
CCN1CCN(Cc2ccc(NC(=O)c3ccc(C)c(/C=C/c4cnc5[nH]ccc5c4OC)c3)cc2C(F)(F)F)CC1,"target engagement in cells, inhibitor, chemoproteomics",A-375,0.5 µM,inhibition,-21.7%
FC(F)(F)Oc1cccc(-c2cnc3ccc(-c4ccncc4)nn23)c1,"enzyme activity, inhibitor, radiometric",,1 µM,activity vs control,99%
CC(C)(C)c1nc2c(s1)c1nc(N)ncc1c1ccc(NS(=O)(=O)c3c(F)cccc3F)c(F)c12,"enzyme activity, inhibitor, radiometric",,1 µM,remaining activity,88%
CC(C)(C)C(=O)c1sc(NC2CCCCC2)nc1N,"enzyme activity, inhibitor",,10 µM,remaining activity,111%
CCN(CC)c1ccc(C2=NNC(=O)CC2C)cc1[N+](=O)[O-] (stereo not drawn),"enzyme activity, inhibitor",,10 µM,remaining activity,95%
Oc1cccc(-c2nc(N3CCOCC3)c3oc4ncccc4c3n2)c1,"enzyme activity, inhibitor",,10 µM,remaining activity,99%
CN1CCC2(CC1)NC(=O)c1c(c3ccc(Cl)c(Cl)c3n1C)C2C#N (racemic),"thermal stability, DSF",,10 µM,ΔTm,-0.1 °C
C=CC(=O)Nc1cc(Nc2nccc(Nc3cc(Cl)c(F)cc3C(C)(C)O)n2)c(OC)cc1N1CC[C@@H](N(C)C)C1,"enzyme activity, inhibitor",,1 µM,inhibition,11%
Cn1c2c(c3ccc(Cl)c(Cl)c31)C(C#N)C1(CCOCC1)NC2=O (stereo not drawn),"thermal stability, DSF",,10 µM,ΔTm,-0.2 °C
Cc1cnc(NC2CCOCC2)nc1-n1cnc(C(=O)NC(CN)c2cc(F)cc(Cl)c2)c1 (stereo not drawn),"enzyme activity, inhibitor, radiometric",,1 µM,remaining activity,108%
COc1cc2ncnc(Nc3ccc(Oc4ccccc4)cc3C)c2cc1OC,"enzyme activity, inhibitor",,1 µM,inhibition,2%
CC(C)c1ccc(NC(=O)c2cccs2)c(-c2nc3ccccc3[nH]c2=O)c1,"enzyme activity, inhibitor",,1 µM,activity vs control,113%
CNC(=O)c1cc(Oc2ccc(NC(=O)Nc3ccc(Cl)c(C(F)(F)F)c3)cc2)ccn1,"enzyme activity, inhibitor",,0.3 µM,inhibition,-6%
Cn1c2c(Cl)c(Cl)ccc2c2cc[nH]c(=O)c21,"thermal stability, DSF",,10 µM,ΔTm,-0.3 °C
COc1cc(Nc2cnc(C#N)c(O[C@H](C)CN(C)C)n2)ncc1-c1cnn(C)c1,"enzyme activity, inhibitor, radiometric",,10 µM,remaining activity,87%
CCN1CCN(Cc2ccc(NC(=O)c3ccc(C)c(Oc4ccnc5[nH]ccc45)c3)cc2C(F)(F)F)CC1,"target engagement in cells, inhibitor, chemoproteomics",A-375,0.5 µM,inhibition,0.084%
